# In PubChem BioAssay AID504382 (The Scripps Research Institute Molecular Screening Center, 2011):
# In all, about 2,500 compounds went through this assay and about 460 (18%) were called active. Not all results are given here. Unmarked numbers belong to inactive results.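 Rule for the calls: active = mean activation above a cutoff of low control average plus 3 SD from the earlier screen (cut at about 12% in these data); inactive = the rest.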
# Experiment: compound fluorescence interference without thin filaments, confirmation, artefact control for cardiac RTF calcium sensitizer project, biochemical (AID 504382)
# Settings: IANBD fluorescence interference counterscreen, buffer, EC20 Ca2+; at 7.2 µM; active compounds read high; scaled: EC20 calcium 0, EC100 calcium 100
# How it was run: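 Medium: MOPS/KCl/MgCl2/EGTA/NTA/DTT buffer, pH 7.2 | Reagent: EC20 calcium, 0.472 mM | Compound dosing: 7.2 µM single dose | Times: 15 min compound exposure at 25 °C | Signal: Fluorescence, 480/540 nm | Measure: Interference relative to controls | Repeats: Triplicate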
row,SMILES,fluorescence artifact activation
1,O=C(CSc1ccc(Cl)cc1)Nc1nnc(-c2cccc([N+](=O)[O-])c2)s1,0.01%
2,COC(=O)c1sccc1Oc1ccc(Cl)cc1N1C(=O)CCC1=O,0.03%
3,COc1ccc(COc2cc(-c3cccc(OC)c3)nc3ccc(NC(=O)c4ccc(C)cc4)cc23)cc1,0.13%
4,Cc1c(N2C(=O)/C(=C\c3ccc(N(C)C)cc3)N(C)C2=S)c(=O)n(-c2ccccc2)n1C,0.17%
5,COc1ccc(C2(CNC(C)=O)CCCC2)cc1OC,0.1%
6,CCOc1ccc(Cn2nnc(C(=O)NCCc3ccccc3)c2N)cc1,40.2% (active)
7,CN1CCc2c(sc(/N=C/c3ccco3)c2C(N)=O)C1,0.04%
8,CCOCCCNC(=S)NCCCNc1nc2c(C)cc(C)cc2cc1C#N,0.14%
9,COc1ccc(-n2c(O)c(/C=N/NS(=O)(=O)c3ccc(C)cc3)c3ccccc3c2=O)cc1OC,12.8% (active)
10,O=C(Cc1nc2ccccc2[nH]c1=O)c1ccccc1,0.01%
11,NC(=S)Nc1c(Cl)cccc1Cl,-0.03%
12,CC(C)(Cc1cccc(CC(C)(C)C(=O)O)c1)C(=O)O,0.07%
13,COc1ccccc1Nc1ncc(C(=O)N2CCC(C(N)=O)CC2)c2ccccc12,-0.02%
14,Cc1cc(=O)oc2c3c(cc(OCC(=O)NCc4ccccn4)c12)OC(C)(C)CC3,0.25%
15,O=[N+]([O-])c1ccc(/C=C/C2=NN(c3ccccc3)C(c3ccco3)C2)cc1 (stereo unspecified),6.35%
16,O=C(Cc1ccccc1)Nn1c(O)c(/C=C2\C=Nc3ccccc32)sc1=S,29.4% (active)
17,CCOC(=O)c1[nH]c2ccc(OCC)cc2c1CCCN1C(=O)c2ccccc2C1=O,87.1% (active)
18,COc1ccccc1/C=C/C=C1\Oc2c(ccc(O)c2CN(C)C)C1=O,5.64%
19,COc1ncnc2c1N=C1CC(C)(C)CC(N)=C1S2,17.8% (active)
20,Cc1cc(C)c(S(=O)(=O)Nc2ccc3[nH]c(=O)[nH]c3c2)c(C)c1,3.79%
21,COc1ccc2nc(C)cc(NCc3ccc(F)cc3)c2c1,0.15%
22,CCc1nc(Nc2ccc(O)cc2)c2oc3ccccc3c2n1,20.3% (active)
23,CC(O)Cc1cn([C@@H](CCCCN)C(=O)N2CCNCC2)nn1 (stereo partly specified),0.06%
24,Cc1ccccc1-n1nnnc1SCC(C)C,32.8% (active)

row,SMILES,fluorescence artifact activation
1,O=C(c1ccccc1Nc1ccc(SC(F)F)cc1)N1CCCCC1,0.06%
2,Cc1cc(C)c2c(SC(C)C)nc(N)nc2n1,5.3%
3,O=C(O)c1ccccc1C1=Nc2ccc(O)cc2Oc2cc(O)ccc21,0.18%
4,COc1ccc(-c2c(C#N)c(N)nc3sc(C(=O)c4ccccc4)c(N)c23)cc1,0.01%
5,COc1ccc(-c2cc(C3CC3)nc(SCC(=O)c3cccs3)c2C#N)cc1,0.1%
6,Cc1nn(Cc2c(F)c(F)c(F)c(F)c2F)c(C)c1NC(=O)c1nn(C)c(C)c1Br,0.14%
7,CC(=O)Nc1ccc2nc3c(=O)n(C)c(=O)n(C)c3nc2c1,1.77%
8,Nc1nc2ccccc2n1CCOc1ccc(Br)cc1,0.41%
9,NC(=O)c1ccccc1N/C=C/C(=O)c1ccc(Cl)cc1Cl,1.35%
10,COc1ccc(OC(C)C(=O)Nc2cccc(OC)c2)cc1 (stereo unspecified),0.45%
11,C#CCN1C(=O)S/C(=C/C=C/c2ccc(N(C)C)cc2)C1=O,0.36%
12,Nc1c(C(=O)C2CC2)sc2nc(-c3ccccc3)cc(C(F)(F)F)c12,8.48%
13,O=C(N/N=C/c1ccc2c(c1)OCO2)/C(=C/c1ccc2c(c1)OCO2)NC(=O)c1ccccc1,0.46%
14,COC1C(CO)OC(n2c3c(Cl)cccc3c3c4c(c5c6cccc(Cl)c6[nH]c5c32)C(=O)NC4=O)C(O)C1O (stereo unspecified),0.02%
15,COc1cc(/C=C2\SC(=O)NC2=O)ccc1Oc1ccc([N+](=O)[O-])cn1,25% (active)
16,COc1cc(/C=C/c2sc3ccccc3[n+]2CCCS(=O)(=O)[O-])ccc1O,1.3%
17,CN(Cc1ccccc1)C(=O)c1[nH]cnc1C(=O)NCc1ccccc1,12.7% (active)
18,N#C/C(=C\c1ccc(-c2ccc(F)cc2)o1)C(=O)Nc1nc(-c2cccs2)cs1,15.1% (active)
19,O=C1NC(c2ccco2)Nc2sc3c(c21)CCN(Cc1ccccc1)C3 (stereo unspecified),0.37%
20,COc1ccc(/C(C)=N/N2C(=O)c3ccccc3NC2c2ccc(O)c(OC)c2)cc1 (stereo unspecified),0.69%
21,C=CCn1c(COc2cccc(C)c2)nnc1SCn1nnc2ccccc2c1=O,0.03%
22,CCc1ccc(Nc2n[n+](-c3ccccc3)c(-c3ccc(N(CC)CC)cc3)s2)cc1,-0.01%
23,COc1ccc(/C=c2\s/c(=C/C(=O)c3ccc(C)cc3)[nH]c2=O)cc1OC,0.04%
24,CNC(=S)N1N=C(c2ccc(Br)cc2)CC1c1ccc(N(C)C)cc1 (stereo unspecified),5.89%

row,SMILES,fluorescence artifact activation
1,CCOc1ccccc1N(CC(=O)Nc1ccc(OC)c(OC)c1)S(=O)(=O)c1ccccc1,0.04%
2,COc1ccc(O)c(/C=C2/SC(=S)N(Cc3ccccc3)C2=O)c1,0.17%
3,COc1cc(N2CCCC2)c(OC)cc1/C=C1/NC(=S)NC1=O,16.7% (active)
4,Cc1cccc(C)c1NC(=O)CN(C1CCCCC1)S(C)(=O)=O,0.02%
5,CC(C)CN1CCC(C(=O)N2CCN(c3ccccc3F)CC2)CC1,-0.02%
6,COc1cc(NC(=O)CSc2ccccc2)c(C(=O)O)cc1OC,3.35%
7,Cc1nc2c(C#N)cnn2c2c1CCN(Cc1ccccc1)N2C,138% (active)
8,Cc1cccn2c(=O)c3cc(C#N)c(=NC(=O)c4cccs4)n(CCCOC(C)C)c3nc12,-0.06%
9,Cc1cc(/C=C2\SC(=S)N(Cc3ccco3)C2=O)c(C)n1-c1ccccc1,3.1%
10,CC1CC(C)CN(C(=O)Cn2c(-c3nonc3N)nc3ccccc32)C1 (stereo unspecified),0.07%
11,CCNC(=O)COc1ccc(-c2ccccc2)cc1,0.09%
12,COc1cccc(CNC(=O)CCC(=O)N2CC(C)Oc3ccccc32)c1OC (stereo unspecified),0.11%
13,O=C1NC(c2ccccc2)=C(c2nc3ccccc3s2)C(c2ccc(O)cc2)N1 (stereo unspecified),-0.03%
14,CN1CCc2c(sc3nc(SCC(N)=O)n(-c4ccccc4)c(=O)c23)C1,-0.02%
15,COc1ccccc1C(=O)Oc1ccc2c(c1)O/C(=C\c1ccncc1)C2=O,8.13%
16,O=C(CSC1CC(=O)N(c2ccc(C(=O)O)cc2)C1=O)Nc1ccc2ccccc2c1 (stereo unspecified),0.06%
17,Cc1cc([N+](=O)[O-])ccc1-c1ccc(/C=N/NC(=O)c2ccc(Br)o2)o1,0.29%
18,Cc1nnc(N/N=C/c2ccc(O)c([N+](=O)[O-])c2)[nH]c1=O,8.03%
19,COc1ccccc1N1C(=O)c2cccc3c(N(C)CCO)ccc(c23)C1=O,0.41%
20,N#C/C(=C/c1ccc(N2CCCCCC2)o1)c1cccc(F)c1,33.8% (active)
21,Oc1ccc(-c2c(C3=CCCCC3)sc3ccccc23)cc1,28.2% (active)
22,O=C(NCCc1ccccc1)c1ccc(Cl)nc1,5.54%
23,CC(=O)Nc1ccc(N2C(=O)CSC2c2ccc(F)cc2)cc1 (stereo unspecified),47.7% (active)
24,COC(=O)C1CCN(C(=O)CN2C(=O)c3ccccc3S2(=O)=O)CC1,818% (active)

row,SMILES,fluorescence artifact activation
1,COc1cc(OC)cc(C(=O)N(Cc2ccco2)c2c(N)n(Cc3ccccc3)c(=O)[nH]c2=O)c1,0.01%
2,COc1ccc(N(CC(=O)Nc2ccccc2C(=O)NCC(C)C)S(C)(=O)=O)cc1,0.65%
3,COc1ccc(NC(=O)c2cccc(-c3ccc(O)cc3)c2)cn1,-0.04%
4,CCN(CC)c1ccc2cc(-c3nc(-c4cc5ccccc5oc4=O)cs3)c(=O)oc2c1,-0.03%
5,Cc1ccc(Cn2nc(C)c(NC(=O)C3(C)CC3(Br)Br)c2C)cc1 (stereo unspecified),6.32%
6,N#Cc1c(NC(=O)/C=C/C(=O)O)sc2c1CCN(Cc1ccccc1)C2,0.08%
7,CN1CCCc2cc3c(C(F)(F)F)cc(=O)oc3nc21,1.21%
8,Cc1ccc2[nH]cc(/C=C/c3cc[n+](C)cc3)c2c1,-0.07%
9,Cc1nc(-n2[nH]c3c(c2=O)CCCC3)[nH]c(=O)c1Cc1ccccc1,7.51%
10,CCn1c(C(C)NC(C)=O)nc2ccccc21 (stereo unspecified),2.7%
11,CC(C)c1ccc(N2C(=O)/C(=C/N(C)C)SC2=S)cc1,18.9% (active)
12,CN(CC(=O)NCc1ccco1)S(=O)(=O)c1cccc2cccnc12,6.75%
13,Cc1ccc(C2NC(=O)c3c(sc4c3CCN(C)C4)N2)o1 (stereo unspecified),0.12%
14,CC(COC(=O)c1ccccc1)(COC(=O)c1ccccc1)/[N+]([O-])=C/c1ccccc1,9.45%
15,COc1ccc(N(C(=O)c2ccc(C)cc2)S(=O)(=O)c2cccs2)cc1,54.9% (active)
16,CN(CC(=O)NCc1ccc(Cl)cc1)S(=O)(=O)c1cccc2cccnc12,0.14%
17,COc1ccccc1C(=O)n1nc(-c2ccccc2)nc1N,-0.09%
18,CC(=O)Nc1cc(C(=O)NCc2ccco2)ccc1Sc1ccc(F)cc1,18.1% (active)
19,COc1cccc(CNC(=O)CN(C)S(=O)(=O)c2ccc3c(c2)c(=O)n(C)c(=O)n3C)c1,0.24%
20,CC1CC1c1ccc(/C=C(\C#N)C(=O)Nc2ccc(Cl)cc2Cl)o1 (stereo unspecified),5.23%
21,C/C(=N\NC(=O)c1cc2c(s1)CCC(C)C2)c1ccc[nH]1 (stereo unspecified),0.04%
22,CCCCCOc1ccc(CN2CCOCC2)cc1Cl,25.8% (active)
23,CN(C)c1ccc(/C=C(\C#N)C(=O)c2ccccc2)cc1,0.22%
24,CSc1nc(C)nc(N/C=C(\C#N)S(=O)(=O)c2ccccc2Cl)n1,0.27%
